ChEMBL document CHEMBL3259660, “Haloemodin as novel antibacterial agent inhibiting DNA gyrase and bacterial topoisomerase I” (J Med Chem, 2014)
Values after ≈ are worked out from the molar mass of the structure shown. Active and inactive are the calls of the source. The rule behind the calls is not given here.

Tests used:
[1] = system: Staphylococcus epidermidis; test: Antibacterial activity against methicillin-sensitive Staphylococcus epidermidis assessed as growth inhibition by agar dilution assay; type: functional
In short: (§1)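 Agar dilution MIC per CLSI (aerobic and anaerobic methods); compounds dissolved in DMSO, reference antibiotics in sterile water. MIC taken as lowest concentration with no visible growth; determined at least twice on separate days, higher value reported. Clinical isolate ranges summarized as MIC50/MIC90.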

[2] = system: Staphylococcus aureus; test: Antibacterial activity against methicillin-resistant Staphylococcus aureus assessed as growth inhibition by agar dilution assay; type: functional
In short: (§2)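 CLSI agar dilution MIC against aerobic and anaerobic strains. Test compounds were dissolved in DMSO and reference antibiotics in sterile water. MIC was taken as the lowest concentration showing no bacterial growth. Each MIC was determined at least twice on separate days, and the higher value was reported. E. coli PQ 37 was cultured in LA medium.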

[3] = system: Enterococcus faecalis; test: Antibacterial activity against vancomycin-sensitive Enterococcus faecalis assessed as growth inhibition by agar dilution assay; type: functional
[4] = system: Enterococcus faecium; test: Antibacterial activity against vancomycin-resistant Enterococcus faecium assessed as growth inhibition by agar dilution assay; type: functional
[5] = system: Brevibacillus laterosporus; test: Antibacterial activity against Brevibacillus laterosporus ATCC 64 assessed as growth inhibition by agar dilution assay; type: functional
[6] = system: Streptococcus pneumoniae; test: Antibacterial activity against Streptococcus pneumoniae ATCC 49619 assessed as growth inhibition by agar dilution assay; type: functional; in short: as §1
[7] = system: Streptococcus pneumoniae; test: Antibacterial activity against Streptococcus pneumoniae assessed as growth inhibition by agar dilution assay; type: functional; in short: as §1
[8] = system: Pseudomonas aeruginosa; test: Antibacterial activity against Pseudomonas aeruginosa ATCC 27853 assessed as growth inhibition by agar dilution assay; type: functional; in short: as §1
[9] = system: Pseudomonas aeruginosa; test: Antibacterial activity against Pseudomonas aeruginosa assessed as growth inhibition by agar dilution assay; type: functional; in short: as §2
[10] = system: Bacteroides fragilis; test: Antibacterial activity against Bacteroides fragilis ATCC 25285 assessed as growth inhibition by agar dilution assay; type: functional; in short: as §1
[11] = system: Bacteroides fragilis; test: Antibacterial activity against Bacteroides fragilis assessed as growth inhibition by agar dilution assay; type: functional; in short: as §1
[12] = system: Escherichia coli; test: Antibacterial activity against Escherichia coli assessed as growth inhibition at <0.256 mg/ml by agar dilution assay; type: functional, organism-based
[13] = system: Escherichia coli; test: Antibacterial activity against Escherichia coli assessed as growth inhibition by agar dilution assay in presence of 0.002 mg/ml OM permeabilizer PBMN; type: functional
[14] = In vivo acute toxicity in iv dosed Kunming mouse; type: organism-based
In short: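 Male and female adult Kunming mice (18−22 g) received a single intravenous injection at various doses (n = 10 per group, 200 μL per mouse). Compound was given in polyethylene glycol−water (1:1, v/v), and controls received vehicle alone. Mortality was recorded for 7 days. LD50 was estimated by probit analysis.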

[15] = Binding affinity to supercoiled pHOT-1 DNA assessed as unwinding of DNA helix by measuring distribution of topoisomers at 10 to 150 uM treated 15 mins prior to Escherichia coli topoisomerase 1 addition for 30 mins by agarose gel electrophoresis
[16] = Binding affinity to supercoiled pHOT-1 DNA assessed as unwinding of DNA helix by measuring shift of negative to positive supercoiled pHOT-1 at 10 to 150 uM treated 15 mins prior to Escherichia coli topoisomerase 1 addition for 30 mins by agarose gel electrophoresis
[17] = Binding affinity to supercoiled pHOT-1 DNA assessed as unwinding of DNA helix by measuring distribution of topoisomers at 10 to 150 uM treated 15 mins prior to human topoisomerase 1 addition for 30 mins by agarose gel electrophoresis
[18] = target: T1, DNA topoisomerase 1 (Escherichia coli (strain K12)) (UniProt P06612); test: Inhibition of Escherichia coli topoisomerase 1-mediated pHOT-1 DNA relaxation at >90 uM treated with pHOT-1 substrate for 15 mins prior to enzyme addition for 30 mins by agarose gel electrophoresis
T1 sequence (whole entry): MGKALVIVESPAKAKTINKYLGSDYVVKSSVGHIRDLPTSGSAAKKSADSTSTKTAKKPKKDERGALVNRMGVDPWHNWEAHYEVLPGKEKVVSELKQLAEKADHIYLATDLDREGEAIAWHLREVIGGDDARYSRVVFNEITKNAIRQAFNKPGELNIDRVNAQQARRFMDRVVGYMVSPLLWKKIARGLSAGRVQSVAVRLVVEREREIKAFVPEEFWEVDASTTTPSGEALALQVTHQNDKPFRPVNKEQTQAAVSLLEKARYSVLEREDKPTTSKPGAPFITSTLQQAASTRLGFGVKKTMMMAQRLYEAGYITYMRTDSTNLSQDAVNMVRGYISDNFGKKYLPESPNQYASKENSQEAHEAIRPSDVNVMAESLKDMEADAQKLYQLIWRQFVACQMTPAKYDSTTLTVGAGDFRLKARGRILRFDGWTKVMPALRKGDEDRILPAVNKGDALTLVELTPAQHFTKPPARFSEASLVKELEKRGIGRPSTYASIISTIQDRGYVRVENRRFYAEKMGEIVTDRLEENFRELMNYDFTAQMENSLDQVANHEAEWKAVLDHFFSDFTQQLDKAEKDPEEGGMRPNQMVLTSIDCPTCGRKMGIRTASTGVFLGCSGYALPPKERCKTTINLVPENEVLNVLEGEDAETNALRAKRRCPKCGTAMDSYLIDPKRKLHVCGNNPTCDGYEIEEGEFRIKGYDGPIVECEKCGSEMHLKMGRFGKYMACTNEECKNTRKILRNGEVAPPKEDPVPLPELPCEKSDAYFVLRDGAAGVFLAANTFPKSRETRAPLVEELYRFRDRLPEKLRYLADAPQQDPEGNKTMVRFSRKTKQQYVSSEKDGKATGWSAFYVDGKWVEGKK

[19] = target: T1, DNA topoisomerase 1 (Escherichia coli (strain K12)); test: Inhibition of Escherichia coli topoisomerase 1 assessed as single stranded breaks using pHOT-1 DNA as substrate treated with substrate for 15 mins prior to enzyme addition for 30 mins by agarose gel electrophoresis
[20] = system: Escherichia coli; test: Inhibition of Escherichia coli DNA gyrase-mediated double-stranded catenated kinetoplast DNA decatenation at 90 uM after 30 mins by agarose gel electrophoresis in presence of ATP
In short: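 kDNA decatenation: 200 ng catenated kDNA with 1 U S. aureus gyrase, E. coli gyrase or human Topo IIα in assay buffer with ATP, 37 °C for 30 min. Stopped with universal stop solution, resolved on 1% agarose, ethidium bromide stained, UV imaging.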

[21] = target: DNA gyrase (Staphylococcus aureus) (UniProt P0A0K8+P20831); test: Inhibition of Staphylococcus aureus DNA gyrase-mediated pHOT-1 supercoiling at 30 uM after 30 mins by agarose gel electrophoresis in presence of ATP; type: protein-complex assay
In short: (§3)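 Supercoiling: 100 ng relaxed pHOT-1 with 1 U S. aureus or E. coli gyrase and graded compound concentrations, ATP present, 37 °C for 30 min. Stopped with 10% SDS, 1% agarose electrophoresis, ethidium bromide staining, UV imaging; ciprofloxacin positive control.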

[22] = system: Escherichia coli; test: Inhibition of Escherichia coli DNA gyrase-mediated pHOT-1 supercoiling at 30 uM after 30 mins by agarose gel electrophoresis in presence of ATP; in short: as §3
[23] = system: Staphylococcus aureus; test: microbe, parasite or virus in culture; type: functional; conditions: ATCC 6538
[24] = system: Staphylococcus aureus; test: Antibacterial activity against Staphylococcus aureus ATCC 29213 assessed as growth inhibition by agar dilution assay; type: functional; in short: as §1

Chain of DNA gyrase (Staphylococcus aureus) (P0A0K8 2-644 limits assumed): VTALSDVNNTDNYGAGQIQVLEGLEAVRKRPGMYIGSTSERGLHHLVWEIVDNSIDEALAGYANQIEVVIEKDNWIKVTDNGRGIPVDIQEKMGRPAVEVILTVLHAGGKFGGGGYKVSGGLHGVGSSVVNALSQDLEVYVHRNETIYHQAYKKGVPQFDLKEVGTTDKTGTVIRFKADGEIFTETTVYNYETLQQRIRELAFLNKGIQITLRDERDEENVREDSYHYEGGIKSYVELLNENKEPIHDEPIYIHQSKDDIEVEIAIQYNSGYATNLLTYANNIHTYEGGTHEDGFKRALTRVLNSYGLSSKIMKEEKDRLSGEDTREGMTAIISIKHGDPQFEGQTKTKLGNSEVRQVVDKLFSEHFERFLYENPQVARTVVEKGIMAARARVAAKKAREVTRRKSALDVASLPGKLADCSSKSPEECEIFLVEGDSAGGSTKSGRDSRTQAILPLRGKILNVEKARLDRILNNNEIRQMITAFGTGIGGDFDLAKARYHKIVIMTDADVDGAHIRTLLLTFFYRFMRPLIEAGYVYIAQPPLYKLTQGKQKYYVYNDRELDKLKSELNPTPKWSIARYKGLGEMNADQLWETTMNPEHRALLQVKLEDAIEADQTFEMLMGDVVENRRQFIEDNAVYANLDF
Chain of DNA gyrase (Staphylococcus aureus) (P20831 whole entry partner): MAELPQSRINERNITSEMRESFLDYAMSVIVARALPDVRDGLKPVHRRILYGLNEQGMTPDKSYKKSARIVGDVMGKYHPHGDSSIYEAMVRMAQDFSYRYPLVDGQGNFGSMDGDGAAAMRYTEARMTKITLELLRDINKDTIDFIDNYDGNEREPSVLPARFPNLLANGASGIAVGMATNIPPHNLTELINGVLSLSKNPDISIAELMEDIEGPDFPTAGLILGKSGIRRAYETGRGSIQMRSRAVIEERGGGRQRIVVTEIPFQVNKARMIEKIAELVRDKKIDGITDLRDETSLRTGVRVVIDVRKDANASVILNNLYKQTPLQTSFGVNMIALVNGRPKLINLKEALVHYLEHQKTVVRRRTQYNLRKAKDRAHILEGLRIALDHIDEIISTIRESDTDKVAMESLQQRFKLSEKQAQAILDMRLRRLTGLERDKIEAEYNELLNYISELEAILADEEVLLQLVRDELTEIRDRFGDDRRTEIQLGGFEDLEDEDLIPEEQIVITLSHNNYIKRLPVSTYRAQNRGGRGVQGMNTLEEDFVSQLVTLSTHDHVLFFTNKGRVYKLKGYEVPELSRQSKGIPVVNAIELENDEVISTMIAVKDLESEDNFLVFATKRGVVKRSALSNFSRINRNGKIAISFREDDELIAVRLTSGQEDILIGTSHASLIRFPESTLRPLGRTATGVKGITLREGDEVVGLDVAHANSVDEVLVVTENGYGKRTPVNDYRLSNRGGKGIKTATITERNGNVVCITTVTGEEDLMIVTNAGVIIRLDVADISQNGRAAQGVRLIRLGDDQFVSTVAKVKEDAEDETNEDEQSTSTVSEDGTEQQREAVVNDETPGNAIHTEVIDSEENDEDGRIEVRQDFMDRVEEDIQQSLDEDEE

SMILES: Cc1cc(O)c2c(c1)C(=O)c1c(I)c(O)c(I)c(O)c1C2=O
- MIC [1]: 1 µg/mL (≈ 1.92 µM)
- MIC [2]: 4 µg/mL (≈ 7.66 µM)
- MIC [3]: 8 µg/mL (≈ 15.3 µM)
- MIC [4]: 8 µg/mL (≈ 15.3 µM)
- MIC [5]: 4 µg/mL (≈ 7.66 µM)
- MIC [6]: 64 µg/mL (≈ 123 µM)
- MIC [7]: 32 µg/mL (≈ 61.3 µM)
- MIC [8]: > 256 µg/mL
- MIC [9]: > 256 µg/mL
- MIC [10]: 256 µg/mL (≈ 490 µM)
- MIC [11]: 64 µg/mL (≈ 123 µM)
- growth inhibition (GI) [12]: inactive
- MIC [13]: 8 µg/mL
- LD50 [14]: 110 mg/kg
- Activity [15]: inactive
- Activity [16]: inactive
- Activity [17]: inactive
- inhibition [18]: Active
- Activity [19]: inactive
- inhibition [20]: Active
- inhibition [21]: Active
- inhibition [22]: Active
- MIC [23]: 2 µg/mL (≈ 3.83 µM)
- MIC [24]: 8 µg/mL (≈ 15.3 µM)
